How the values were obtained:
[1] = Inhibition of calf tubulin polymerization; parameters: species or system Bos taurus
Procedure, shortened: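 Tubulin purified from calf brain; polymerization followed turbidimetrically at 350 nm. IC50 obtained from the data by nonlinear regression.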

BXPC-3 = assay: Cytotoxicity against human BXPC3 cells after 48 hrs by SRB assay; type: functional
Procedure, shortened: (§1)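 Cells grown in RPMI1640 with 5% fetal bovine serum were seeded and incubated 24 h, then exposed to serial dilutions for 48 h. Plates were fixed with trichloroacetic acid, stained with sulforhodamine B and read by plate reader. GI50 is the concentration giving a 50% reduction in net protein increase, calculated from optical density data.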

MCF7 = assay: Cytotoxicity against human MCF7 cells after 48 hrs by SRB assay; type: functional; procedure, shortened: as §1
SF-268 = assay: Cytotoxicity against human SF268 cells after 48 hrs by SRB assay; type: functional; procedure, shortened: as §1
NCI-H460 = assay: Cytotoxicity against human NCIH460 cells after 48 hrs by SRB assay; type: functional; procedure, shortened: as §1
KM-20L2 = assay: Cytotoxicity against human KM20L2 cells after 48 hrs by SRB assay; type: functional; procedure, shortened: as §1
DU-145 = assay: Cytotoxicity against human DU145 cells after 48 hrs by SRB assay; type: functional; procedure, shortened: as §1
Mus musculus [2] = assay: Reduction of blood flow to tumor in MHEC5-T xenografted SCID mouse at 100 mg/kg, ip after 24 hrs; type: functional; parameters: scale not given: the % may be the effect or the level left; conditions: route intraperitoneal
Procedure, shortened: (§2)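 SCID mice bearing flank MHEC5-T tumours (cultured cells injected into right flank), dosed ip at 10 or 100 mg/kg once tumours reached 300 mm3 without necrosis. At 24 h, diluted fluorescent microbeads (1:6 in saline) injected iv via tail vein; mice killed 3 min later. 8 µm cryosections of tumour and normal organs imaged by fluorescence microscopy; three sections from three tumours per group; vehicle controls.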

[3] = Cytotoxicity against mouse MHEC5-T cells after 1 hr by MTT assay; type: functional, cell-based
Procedure, shortened: (§3)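 Mouse heart endothelioma MHEC5-T cells exposed to serial dilutions of compound; viability read by MTT reduction after incubation at 37 °C for 1 h or 5 days exposure. IC50 = concentration reducing viability by 50% versus untreated control.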

[4] = Cytotoxicity against mouse MHEC5-T cells after 5 days by MTT assay; type: functional, cell-based; conditions: 120 h; procedure, shortened: as §3
P388 = assay: Growth inhibition of mouse P388 cells; type: functional; conditions: read-out: ED50 (the source's name)
Mus musculus [5] = assay: Reduction of blood flow to tumor in MHEC5-T xenografted SCID mouse at 10 mg/kg, ip after 24 hrs; type: functional; parameters: scale not given: the % may be the effect or the level left; conditions: route intraperitoneal; procedure, shortened: as §2

SMILES | IC50 [1] [nM] | GI50 (BXPC-3; Homo sapiens, BXPC-3, 48 h) [nM] | GI50 (MCF7; Homo sapiens, MCF7, 48 h) [nM] | GI50 (SF-268; Homo sapiens, SF-268, 48 h) [nM] | GI50 (NCI-H460; Homo sapiens, NCI-H460, 48 h) [nM] | GI50 (KM-20L2; Homo sapiens, KM-20L2, 48 h) [nM] | GI50 (DU-145; Homo sapiens, DU-145, 48 h) [nM] | Activity (Mus musculus [2]) [%] | IC50 [3] [nM] | IC50 [4] [nM] | EC50 (P388) [nM] | Activity (Mus musculus [5]) [%] | GI50 (BXPC-3) [nM] | GI50 (SF-268) [nM] | GI50 (KM-20L2) [nM] | GI50 (MCF7) [nM] | GI50 (NCI-H460) [nM] | GI50 (DU-145) [nM]
COc1cc(N)c(/C=C\c2cc(OC)c(OC)c(OC)c2)cc1N | 14100 | 1000 | 610 | 550 | 380 | 440 | 330 | – | – | – | – | – | – | – | – | – | – | –
COc1ccc(/C=C\c2cc(OC)c(OC)c(OC)c2)cc1OP(=O)([O-])[O-].[Na+].[Na+] [FOSBRETABULIN DISODIUM] | – | – | – | – | – | – | – | 88 | 800 | 2 | 0.4 | 10 | – | – | – | – | – | –
COc1cc(/C=C/c2ccc(OC)c([N+](=O)[O-])c2[N+](=O)[O-])cc(OC)c1OC | > 40000 | > 10000 | > 10000 | > 10000 | > 10000 | > 10000 | > 10000 | – | – | – | – | – | – | – | – | – | – | –
COc1cc([N+](=O)[O-])c(/C=C/c2cc(OC)c(OC)c(OC)c2)cc1[N+](=O)[O-] | > 40000 | > 10000 | 2500 | 1700 | > 10000 | > 10000 | > 10000 | – | – | – | – | – | – | – | – | – | – | –
COc1cc(/C=C\c2cc(N)c(OC)c(N)c2)cc(OC)c1OC | – | 1500 | 1500 | 1500 | 2400 | 1100 | 2100 | 4.6 | – | – | 5200 | 3.1 | – | – | – | – | – | –
COc1ccc(/C=C\c2cc(OC)c(OC)c(OC)c2)c(N)c1N [listing 1 of 2 here] | 1800 | 14 | 11 | 11 | 9 | 19 | 12 | – | – | – | – | – | – | – | – | – | – | –
COc1cc(/C=C\c2ccc(OC)c([N+](=O)[O-])c2[N+](=O)[O-])cc(OC)c1OC | > 40000 | 2100 | 2300 | 2500 | 370 | 330 | 200 | – | – | – | – | – | – | – | – | – | – | –
COc1cc(/C=C\c2cc([N+](=O)[O-])c(OC)c([N+](=O)[O-])c2)cc(OC)c1OC | 7400 | 790 | 410 | 680 | 370 | 520 | 260 | – | – | – | – | – | – | – | – | – | – | –
COc1cc(N)c(/C=C\c2cc(OC)c(OC)c(OC)c2)cc1[N+](=O)[O-].Cl | – | – | 1500 | – | 4300 | – | 3500 | 13.7 | – | – | 6600 | 0 | 1200 | 1200 | 980 | – | – | –
COc1cc(N)c(/C=C\c2cc(OC)c(OC)c(OC)c2)cc1[N+](=O)[O-] | 31000 | – | – | – | – | – | – | 0 | 37700 | > 1400 | – | 0 | 3200 | 2600 | 3500 | 2600 | 3600 | 3600
COc1cc([N+](=O)[O-])c(/C=C\c2cc(OC)c(OC)c(OC)c2)cc1N | > 40000 | 2700 | 2600 | 2800 | 2500 | 3500 | 3300 | – | – | – | – | – | – | – | – | – | – | –
COc1cc(/C=C\c2cc(NC(=O)[C@@H](N)CO)c(OC)c(NC(=O)[C@@H](N)CO)c2)cc(OC)c1OC | > 40000 | – | – | – | – | – | – | – | – | – | – | – | – | – | – | – | – | –
COc1ccc(/C=C\c2cc(OC)c(OC)c(OC)c2)c(O)c1O [COMBRETASTATIN A-1] | 1900 | 4400 | – | – | 740 | 61 | 170 | – | – | – | – | – | – | – | – | – | – | –
COc1cc(/C=C\c2cc(N)c(OC)c(N)c2)cc(OC)c1OC.Cl.Cl | > 40000 | – | – | – | – | – | – | 6 | > 44800 | > 1400 | – | 0 | – | – | – | – | – | –
COc1cc(/C=C\c2ccc(OC)c(OP(=O)([O-])[O-])c2OP(=O)([O-])[O-])cc(OC)c1OC.[Na+].[Na+].[Na+].[Na+] | – | – | – | – | – | – | – | 99 | 3200 | 4.6 | < 10 | 70 | – | – | – | – | – | –
COc1ccc(/C=C\c2cc(OC)c(OC)c(OC)c2)c(N)c1N [listing 2 of 2 here] | 2800 | – | – | – | – | – | – | – | 2400 | 4.3 | – | 40 | 7.9 | 8.3 | 25 | 6.2 | 18 | 18
COc1cc([N+](=O)[O-])c(/C=C\c2cc(OC)c(OC)c(OC)c2)cc1[N+](=O)[O-] | > 40000 | 3600 | 2300 | 2800 | 3500 | 4600 | 5500 | – | – | – | – | – | – | – | – | – | – | –
COc1cc(/C=C/c2cc([N+](=O)[O-])c(OC)c([N+](=O)[O-])c2)cc(OC)c1OC | > 40000 | > 10000 | > 10000 | > 10000 | > 10000 | > 10000 | > 10000 | – | – | – | – | – | – | – | – | – | – | –
COc1ccc(/C=C\c2cc(OC)c(OC)c(OC)c2)cc1O [COMBRETASTATIN A4] | – | 390 | – | – | 0.6 | 340 | 0.8 | – | – | – | – | – | – | – | – | – | – | –

— ChEMBL document CHEMBL1144850, “Combretastatin dinitrogen-substituted stilbene analogues as tubulin-binding and vascular-disrupting agents” (J Nat Prod, 2008)
